Test results taken from ChEMBL document CHEMBL4330187, “Synthesis of 5-Thio-α-GalCer Analogues with Fluorinated Acyl Chain on Lipid Residue and Their Biological Evaluation” (2019).
Activity calls are given as the source filed them. No cut-off for these calls is given here.

Legend:
Mus musculus [1] = test: Immunomodulatory activity in C57BL/6 mouse assessed as increase in IL-4 secretion in serum at 100 ug/kg, ip by ELISA; assay type: functional, organism-based
Outline: (§1)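 Glycolipid given once i.p. to B6 mice at 100 μg/kg in 0.1 mL vehicle. Serum IL-4 and IFN-γ followed over time after injection, three mice per group, each serum sampled individually. IFN-γ/IL-4 selectivity expressed two ways: ratio of areas under the time–concentration curves, and ratio of peak (maximum) production.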

Mus musculus [2] = test: Immunomodulatory activity in C57BL/6 mouse assessed as increase in IFN-gamma secretion in serum at 100 ug/kg, ip by ELISA; assay type: functional, organism-based; outline: as §1
Mus musculus [3] = test: Immunomodulatory activity in C57BL/6 mouse assessed as serum IFNgamma/IL-4 maximum productivity ratio at 100 ug/kg, ip by ELISA; assay type: functional; outline: as §1
Mus musculus [4] = test: Immunomodulatory activity in C57BL/6 mouse assessed as serum IFNgamma/IL-4 AUC ratio at 100 ug/kg, ip by ELISA; assay type: functional; outline: as §1
Mus musculus [5] = test: Immunomodulatory activity in C57BL/6 mouse assessed as increase in IL-4 secretion in serum at 100 ug/kg, ip after 3 hrs by ELISA; assay type: functional, organism-based; outline: as §1

CCCCCCCCCCCCCC[C@@H](O)[C@@H](O)[C@H](CO[C@H]1O[C@H](CO)[C@H](O)[C@H](O)[C@H]1O)NC(=O)CCCCCCC(F)(F)F
Activity (Mus musculus [1]): inactive
Activity (Mus musculus [2]): inactive

CCCCCCCCCCCCCC[C@@H](O)[C@@H](O)[C@H](CO[C@H]1O[C@H](CO)[C@H](O)[C@H](O)[C@H]1O)NC(=O)C(F)(F)C(F)(F)C(F)(F)C(F)(F)C(F)(F)C(F)(F)C(F)(F)F
Ratio (Mus musculus [3]): 3.4
Ratio (Mus musculus [4]): 5.8

CCCCCCCCCCCCCC[C@@H](O)[C@@H](O)[C@H](CO[C@H]1S[C@H](CO)[C@H](O)[C@H](O)[C@H]1O)NC(=O)CCCCCCC(F)(F)F
Activity (Mus musculus [1]): inactive
Activity (Mus musculus [2]): inactive

CCCCCCCCCCCCCC[C@@H](O)[C@@H](O)[C@H](CO[C@H]1S[C@H](CO)[C@H](O)[C@H](O)[C@H]1O)NC(=O)C(F)(F)C(F)(F)C(F)(F)C(F)(F)C(F)(F)C(F)(F)C(F)(F)F
Ratio (Mus musculus [3]): 9
Ratio (Mus musculus [4]): 26.7

CCCCCCCCCCCCCC[C@@H](O)[C@@H](O)[C@H](CO[C@H]1O[C@H](CO)[C@H](O)[C@H](O)[C@H]1O)NC(=O)C(F)(F)C(F)(F)C(F)(F)C(F)(F)C(F)(F)C(F)(F)C(F)(F)C(F)(F)C(F)(F)C(F)(F)C(F)(F)C(F)(F)C(F)(F)F
Activity (Mus musculus [1]): inactive
Activity (Mus musculus [2]): inactive

CCCCCCCCCCCCCCCCCCCCCCCCCC(=O)N[C@@H](CO[C@H]1O[C@H](CO)[C@H](O)[C@H](O)[C@H]1O)[C@H](O)[C@H](O)CCCCCCCCCCCCCC [RGI-7000]
Activity (Mus musculus [2]): Active
Ratio (Mus musculus [3]): 2.8
Ratio (Mus musculus [4]): 12.1
Activity (Mus musculus [5]): Active

CCCCCCCCCCCCCC[C@@H](O)[C@@H](O)[C@H](CO[C@H]1S[C@H](CO)[C@H](O)[C@H](O)[C@H]1O)NC(=O)C(F)(F)C(F)(F)C(F)(F)C(F)(F)C(F)(F)C(F)(F)C(F)(F)C(F)(F)C(F)(F)C(F)(F)C(F)(F)C(F)(F)C(F)(F)F
Ratio (Mus musculus [3]): 0.59
Ratio (Mus musculus [4]): 0.58
